Four compounds from ChEMBL document CHEMBL4152223 (Eur J Med Chem, 2018) can be followed below.

The term MIC denotes the smallest concentration in the dilution series that meets the test's criterion for growth inhibition. The IC50 is the concentration needed to halve the response being measured.

Structures are written as SMILES. ≈ marks a conversion by molar mass, not a printed value. Calls of active or inactive are those of the source.

For series [1], the system named is Mycobacterium tuberculosis. Briefly: Antimycobacterial activity against Mycobacterium tuberculosis H37Rv after 14 days. In kind it is functional. The note with it: 336 h.
Series [2] relates to Mycobacterium kansasii. Briefly: Antimycobacterial activity against Mycobacterium kansasii 235/80 after 21 days. In kind it is functional. The note with it: 235/80, 504 h.
Series [3] deals with Mycobacterium kansasii. The series can be described thus: Antimycobacterial activity against Mycobacterium kansasii 6509/96 after 21 days. The note with it: 6509/96, 504 h. In kind it is functional.
In series [4] the test system is Mycobacterium kansasii. The series can be described thus: Antimycobacterial activity against Mycobacterium kansasii 6509/96 after 7 days. The note with it: 6509/96, 168 h. Format: functional.
In series [5] the test system is Mycobacterium avium. The series can be described thus: Antimycobacterial activity against INH/RIF/OFX resistant Mycobacterium avium 330/88 after 14 days. Format: functional. The note with it: 330/88, 336 h.
Series [6] concerns Mycobacterium kansasii. The series can be described thus: Antimycobacterial activity against Mycobacterium kansasii 235/80 after 14 days. The note with it: 235/80, 336 h. Format: functional.
Series [7] in a line: Selectivity index, ratio of IC50 for human HepG2 cells to MIC for Mycobacterium tuberculosis H37Rv after 14 days. Format: toxicity. The note with it: read-out: Selectivity Index. The procedure, abridged:
(§1)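 SI is calculated as HepG2 IC50 divided by MIC. HepG2 cells (passage 2-4) were grown in EMEM with 10% FBS, L-glutamine and non-essential amino acids. Compounds in DMSO were tested in triplicate at eight concentrations, and viability was read by MTS tetrazolium reduction. IC50 is the concentration reducing viability to 50% of control. 10% DMSO served as the 0% viability control.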

In series [8] the test system is Mycobacterium kansasii. Briefly: Antimycobacterial activity against Mycobacterium kansasii 235/80 after 7 days. In kind it is functional. Conditions: 235/80, 168 h.
Series [9] has as its system Mycobacterium kansasii. The series can be described thus: Antimycobacterial activity against Mycobacterium kansasii 6509/96 after 14 days. Format: functional. Conditions: 6509/96, 336 h.
The test system of series [10] is Mycobacterium tuberculosis. Briefly: Antimycobacterial activity against Mycobacterium tuberculosis H37Rv after 21 days. Format: functional. Conditions: 504 h.
The next series concerns HepG2. Briefly: Cytotoxicity against human HepG2 cells assessed as reduction in cell viability by MTS assay. Format: cell-based. The procedure, abridged:
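HepG2 human hepatocellular carcinoma cells (passage 2-4) were cultured in Eagle's MEM with 10% FBS, 1% L-glutamine and non-essential amino acids. Compounds were dissolved in DMSO and tested in triplicate at eight concentrations. Viability was read by colorimetric MTS tetrazolium reduction. Controls were 100% viability and 0% viability (10% DMSO). IC50 is the concentration reducing viability to 50% of control.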

For series [11], the system named is Mycobacterium avium. The series can be described thus: Antimycobacterial activity against INH/RIF/OFX resistant Mycobacterium avium 330/88 after 21 days. Format: functional. Conditions: 330/88, 504 h.
A short description of series [12]: Selectivity index, ratio of IC50 for human HepG2 cells to MIC for Mycobacterium kansasii 235/80. Format: toxicity. The note with it: read-out: Selectivity Index. The procedure, abridged: as §1
The target of series [13] is T1, Enoyl-[acyl-carrier-protein] reductase [NADH] (Mycobacterium tuberculosis) (UniProt P9WGR1).
T1 sequence (whole entry): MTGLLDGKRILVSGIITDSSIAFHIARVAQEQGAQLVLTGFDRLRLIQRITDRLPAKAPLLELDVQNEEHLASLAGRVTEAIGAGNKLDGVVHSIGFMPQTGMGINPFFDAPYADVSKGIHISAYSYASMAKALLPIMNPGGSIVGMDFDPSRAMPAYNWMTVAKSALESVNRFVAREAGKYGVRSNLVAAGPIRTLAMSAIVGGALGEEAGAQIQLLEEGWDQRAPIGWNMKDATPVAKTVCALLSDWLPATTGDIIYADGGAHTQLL
Briefly: Inhibition of Mycobacterium tuberculosis H37Rv InhA assessed as reduction of trehalose dimycolate synthesis at 36.5 uM preincubated for 1 hr followed by [14C]glucose addition and measured after 24 hrs by TLC analysis.

Series [14] addresses T1, Enoyl-[acyl-carrier-protein] reductase [NADH] (Mycobacterium tuberculosis). Briefly: Inhibition of Mycobacterium tuberculosis H37Rv InhA assessed as reduction of trehalose monomycolate synthesis at 36.5 uM preincubated for 1 hr followed by [14C]glucose addition and measured after 24 hrs by TLC analysis.
A short description of series [15]: Selectivity index, ratio of IC50 for human HepG2 cells to MIC for Mycobacterium kansasii 6509/96. The note with it: read-out: Selectivity Index. Format: toxicity. The procedure, abridged: as §1

On to `CCCCNC(=O)NNC(=O)c1ccncc1`, for which the MIC in [1] is 8 µM (≈ 1.89 µg/mL); in the series with Mycobacterium kansasii [2] it was 1000 µM (≈ 236 µg/mL); with Mycobacterium kansasii [3], 500 µM (≈ 118 µg/mL); in the series with Mycobacterium kansasii [4], 250 µM (≈ 59.1 µg/mL); in the series on Mycobacterium avium [5], more than 1000 µM; in the series on Mycobacterium kansasii [6], 1000 µM (≈ 236 µg/mL). In addition, the MIC against Mycobacterium kansasii [8] was 500 µM (≈ 118 µg/mL); in the series on Mycobacterium kansasii [9] it was 250 µM (≈ 59.1 µg/mL); in series [10], 8 µM (≈ 1.89 µg/mL); with Mycobacterium avium [11] it was more than 1000 µM. Also, in series [7], the selectivity ratio at 336 h was more than 375. Besides, in the series on HepG2, the IC50 is more than 3 mM.
For the compound `NNC(=O)c1ccncc1` [ISONIAZID], the MIC in [1] was 0.5 µM (≈ 0.0686 µg/mL); in the series with Mycobacterium kansasii [2], more than 250 µM; against Mycobacterium kansasii [3], 8 µM (≈ 1.1 µg/mL); against Mycobacterium kansasii [4], 8 µM (≈ 1.1 µg/mL); in the series on Mycobacterium avium [5], more than 250 µM; against Mycobacterium kansasii [6] it was more than 250 µM. For the same compound, the MIC against Mycobacterium kansasii [8] was more than 250 µM; in the series with Mycobacterium kansasii [9], 8 µM (≈ 1.1 µg/mL); in [10], 1 µM (≈ 0.137 µg/mL); against Mycobacterium avium [11] it was more than 250 µM. Also, the selectivity ratio in series [12] and in [15] was more than 625 throughout. The inhibition result in series [13] and in series [14] was “Active” in each case. The selectivity ratio at 336 h in series [7] is more than 5000. The IC50 with HepG2 is more than 5 mM.
With `CCCCCCCCCCCNc1nnc(-c2ccncc2)o1`, the MIC stood at 32 µM (≈ 10.1 µg/mL) in series [1]; 32 µM (≈ 10.1 µg/mL) against Mycobacterium kansasii [2]; 250 µM (≈ 79.1 µg/mL) in the series on Mycobacterium kansasii [3]; 125 µM (≈ 39.6 µg/mL) against Mycobacterium kansasii [4]; 500 µM (≈ 158 µg/mL) in the series on Mycobacterium avium [5]; 16 µM (≈ 5.06 µg/mL) against Mycobacterium kansasii [6]. The MIC in the series with Mycobacterium kansasii [8] is 8 µM (≈ 2.53 µg/mL); in the series on Mycobacterium kansasii [9], 125 µM (≈ 39.6 µg/mL); in series [10], 32 µM (≈ 10.1 µg/mL); with Mycobacterium avium [11], 500 µM (≈ 158 µg/mL). Moreover, the selectivity ratio at 336 h in series [7] amounted to 5.4. In addition, the IC50 with HepG2 came to 0.172 mM.
Consider `CCCCCCNC(=O)NNC(=O)c1ccncc1`, for which the MIC in series [1] came to 32 µM (≈ 8.46 µg/mL); in the series on Mycobacterium kansasii [2], 250 µM (≈ 66.1 µg/mL); against Mycobacterium kansasii [3], 500 µM (≈ 132 µg/mL); in the series with Mycobacterium kansasii [4], 250 µM (≈ 66.1 µg/mL); in the series on Mycobacterium avium [5], 500 µM (≈ 132 µg/mL); against Mycobacterium kansasii [6], 250 µM (≈ 66.1 µg/mL). In addition, the MIC against Mycobacterium kansasii [8] amounted to 250 µM (≈ 66.1 µg/mL); in the series on Mycobacterium kansasii [9], 500 µM (≈ 132 µg/mL); in [10], 32 µM (≈ 8.46 µg/mL); with Mycobacterium avium [11], 500 µM (≈ 132 µg/mL). For the same compound, the selectivity ratio at 336 h in [7] is more than 31.3. Also, the IC50 in the series with HepG2 was more than 1 mM.
